Data set [1] can be described thus: Cytotoxicity against phytohemagglutininin-stimulated human T blast cells at 30 uM after 24 hrs relative to control. Format: cell-based. The conditions noted are these: t-cell. In short, it runs like this:
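PBMC T cells (1.25×10^6/mL) stimulated with 5 μg/mL PHA for 4 days to give dividing blasts. Blasts at 1.5×10^6/mL were exposed to 30 μM compound in RPMI with 10% FBS and 0.003% DMSO final, for 24 h at 37 °C, 5% CO2. Viability was read as metabolic activity by AlamarBlue and expressed relative to control.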

The next data set deals with Mus musculus. Put plainly: Inhibition of LPS-induced TNFalpha release in BALB/c mouse at 5 mg/kg, po after 90 mins. Also noted: dose 5 mg/kg. Format: functional, organism-based. In short, it runs like this: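 Female BALB/c mice, 6–8 weeks old. Compound in 100% PEG 300 given by oral gavage 30 min before ip LPS (0.1 mL of 10 μg/mL in PBS). Blood was taken 90 min after LPS and serum TNF-α measured by ELISA. Mean ± SD, n = 8 mice per group.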

Data set [2] addresses MAP kinase-activated protein kinase 2 (Homo sapiens, UniProt P49137). Put plainly: Inhibition of MK2.
Data set [3] addresses T1, Inhibitor of nuclear factor kappa-B kinase subunit beta (Homo sapiens, UniProt O14920).
T1 sequence (O14920 whole entry): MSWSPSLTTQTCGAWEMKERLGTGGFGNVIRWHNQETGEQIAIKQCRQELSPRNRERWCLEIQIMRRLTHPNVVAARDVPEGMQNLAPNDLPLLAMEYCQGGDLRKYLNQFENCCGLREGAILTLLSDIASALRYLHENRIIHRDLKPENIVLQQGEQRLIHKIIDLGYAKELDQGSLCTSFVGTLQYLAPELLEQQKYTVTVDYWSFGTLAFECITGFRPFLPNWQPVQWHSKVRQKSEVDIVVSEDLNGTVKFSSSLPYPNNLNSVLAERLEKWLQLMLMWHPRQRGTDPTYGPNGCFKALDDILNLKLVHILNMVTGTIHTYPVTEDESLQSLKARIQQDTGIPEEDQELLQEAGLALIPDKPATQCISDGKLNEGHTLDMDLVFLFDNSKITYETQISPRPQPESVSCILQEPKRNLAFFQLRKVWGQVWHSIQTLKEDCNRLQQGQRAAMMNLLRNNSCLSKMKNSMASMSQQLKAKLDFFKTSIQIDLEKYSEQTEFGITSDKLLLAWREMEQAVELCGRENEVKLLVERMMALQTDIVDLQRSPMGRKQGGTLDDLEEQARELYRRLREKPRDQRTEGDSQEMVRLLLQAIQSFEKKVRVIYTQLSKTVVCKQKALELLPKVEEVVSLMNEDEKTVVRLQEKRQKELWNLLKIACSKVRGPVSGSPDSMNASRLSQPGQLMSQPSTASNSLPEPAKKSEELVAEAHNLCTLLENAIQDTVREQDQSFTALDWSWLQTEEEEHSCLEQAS
Briefly: Inhibition of human IKK2beta.

Data set [4] has as its target Mitogen-activated protein kinase 14 (Homo sapiens, UniProt Q16539). Briefly: Inhibition of human p38-alpha expressed in Escherichia coli.

The source made the active and inactive calls. No cut-off for these calls is given here.

Sequence of MAP kinase-activated protein kinase 2 (P49137 whole entry): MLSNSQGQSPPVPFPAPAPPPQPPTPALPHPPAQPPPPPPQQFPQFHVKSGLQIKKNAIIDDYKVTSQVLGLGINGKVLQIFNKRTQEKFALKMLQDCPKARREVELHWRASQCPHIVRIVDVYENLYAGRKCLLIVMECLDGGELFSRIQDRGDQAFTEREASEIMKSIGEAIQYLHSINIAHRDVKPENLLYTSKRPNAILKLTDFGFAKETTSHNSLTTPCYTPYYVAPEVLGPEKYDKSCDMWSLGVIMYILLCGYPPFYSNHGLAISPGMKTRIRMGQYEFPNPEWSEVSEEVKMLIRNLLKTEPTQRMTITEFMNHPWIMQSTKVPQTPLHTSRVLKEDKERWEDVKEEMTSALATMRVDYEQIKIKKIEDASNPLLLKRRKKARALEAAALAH
Sequence of Mitogen-activated protein kinase 14 (Q16539 whole entry): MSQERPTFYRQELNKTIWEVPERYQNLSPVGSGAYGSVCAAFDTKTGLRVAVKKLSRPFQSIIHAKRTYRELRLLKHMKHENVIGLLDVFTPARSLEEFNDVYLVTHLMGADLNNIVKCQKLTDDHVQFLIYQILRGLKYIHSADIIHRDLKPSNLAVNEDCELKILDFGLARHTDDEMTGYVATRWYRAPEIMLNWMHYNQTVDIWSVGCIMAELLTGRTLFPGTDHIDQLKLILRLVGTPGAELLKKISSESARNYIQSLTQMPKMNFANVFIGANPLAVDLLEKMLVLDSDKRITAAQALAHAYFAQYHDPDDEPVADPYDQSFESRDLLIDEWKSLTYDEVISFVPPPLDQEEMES

The compound `CONC(=O)c1ccc(C)c(Nc2nc(N(C)CC(C)(C)C)nc(N3CCCN(C)CC3)n2)c1` came in with an Activity in data set [1] of 70%. Moreover, in the data set with Mus musculus, the outcome was Active. Besides, the IC50 in data set [2] is more than 10 µM; in data set [3], more than 10 µM; in data set [4], 44 nM.

The term IC50 denotes the midpoint of a concentration-inhibition curve. Lower therefore signals inhibition by little substance.

The values above are taken from ChEMBL document CHEMBL1149254, “The discovery of orally active triaminotriazine aniline amides as inhibitors of p38 MAP kinase” (J Med Chem, 2004).
